Results published in ChEMBL document CHEMBL2375264, “Potent naphthoquinones against antimony-sensitive and -resistant Leishmania parasites: synthesis of novel α- and nor-α-lapachone-based 1,2,3-triazoles by copper-catalyzed azide-alkyne cycloaddition” (Eur J Med Chem, 2013).

Legend:
[1] = tested on: Leishmania amazonensis; assay: Ratio of potassium antimonyl tartrate IC50 to compound IC50 for antimony-sensitive Leishmania amazonensis MHOM/BR/1989/BA199 promastigote infected in Swiss mouse peritoneal macrophages; type: functional
[2] = tested on: Leishmania infantum; assay: Ratio of potassium antimonyl tartrate IC50 to compound IC50 for antimony-sensitive Leishmania infantum MCAN/BR/2002/BH400 promastigote infected in Swiss mouse peritoneal macrophages; type: functional
[3] = Selectivity index, ratio of CC50 for Swiss mouse peritoneal macrophages to IC50 for antimony-sensitive Leishmania amazonensis MHOM/BR/1989/BA199 promastigote; type: functional
Procedure, shortened: (§1)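 SI = CC50 / IC50. CC50 is from Swiss mouse peritoneal macrophages, read by MTT after lavage and 1 h adherence. […] Promastigotes grown in α-MEM with 10% heat-inactivated FBS, hemin and biopterin, pH 7.0, 25 °C. DMSO ≤0.2% final. Triplicate.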

[4] = Selectivity index, ratio of CC50 for Swiss mouse peritoneal macrophages to IC50 for antimony-sensitive Leishmania infantum MCAN/BR/2002/BH400 promastigote; type: functional; procedure, shortened: as §1
[5] = Cytotoxicity against Swiss mouse peritoneal macrophages after 24 hrs by MTT assay; type: cell-based, Peritoneal macrophage cell
Procedure, shortened: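 Macrophages from peritoneal lavage of Swiss mice with cold FBS-free RPMI-1640. Cells seeded at 4.0 × 10⁶/mL, adhered 1 h, non-adherent cells washed off. Compounds were DMSO stocks diluted in medium over a concentration range, final DMSO ≤0.2%. Viability read by MTT (5 mg/mL solution, 4 h further incubation). CC50 taken as the 50% cytotoxic concentration.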

[6] = tested on: Leishmania amazonensis; assay: Antileishmanial activity against antimony-resistant Leishmania amazonensis MHOM/BR/1989/BA199 promastigote infected in Swiss mouse peritoneal macrophages after 72 hrs; type: functional, organism-based; settings: MHOM/BR/1989/BA199, 72 h
Procedure, shortened: (§2)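 Promastigotes of Sb(III)-sensitive and -resistant lines (resistant to Sb(III) up to 2700), maintained at 25 °C, pH 7.0, in α-MEM with 10% heat-inactivated FBS, kanamycin, ampicillin, L-glutamine, hemin and biopterin. Drugs dissolved in DMSO, diluted in α-MEM across a concentration range, final DMSO ≤0.2%.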

[7] = tested on: Leishmania amazonensis; assay: Antileishmanial activity against antimony-sensitive Leishmania amazonensis MHOM/BR/1989/BA199 promastigote infected in Swiss mouse peritoneal macrophages after 72 hrs; type: functional, organism-based; settings: MHOM/BR/1989/BA199, 72 h; procedure, shortened: as §2
[8] = tested on: Leishmania infantum; assay: Antileishmanial activity against antimony-resistant Leishmania infantum MCAN/BR/2002/BH400 promastigote infected in Swiss mouse peritoneal macrophages after 72 hrs; type: functional, organism-based; settings: MCAN/BR/2002/BH400, 72 h; procedure, shortened: as §2
[9] = tested on: Leishmania infantum; assay: Antileishmanial activity against antimony-sensitive Leishmania infantum MCAN/BR/2002/BH400 promastigote infected in Swiss mouse peritoneal macrophages after 72 hrs; type: functional, organism-based; settings: MCAN/BR/2002/BH400, 72 h; procedure, shortened: as §2
[10] = Selectivity index, ratio of CC50 for Swiss mouse peritoneal macrophages to IC50 for antimony-resistant Leishmania amazonensis MHOM/BR/1989/BA199 promastigote; type: functional
Procedure, shortened: (§3)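 SI = CC50/IC50. CC50 comes from Swiss mouse peritoneal macrophages, harvested by lavage with cold RPMI-1640 lacking FBS. Cells seeded at 4.0 × 10⁶/mL, allowed to adhere 1 h, then washed free of non-adherent cells. Viability read by MTT (5 mg/mL stock, 4 h).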

[11] = Selectivity index, ratio of CC50 for Swiss mouse peritoneal macrophages to IC50 for antimony-resistant Leishmania infantum MCAN/BR/2002/BH400 promastigote; type: functional; procedure, shortened: as §3

SMILES	Ratio IC50 [1]	Ratio IC50 [2]	Ratio CC50/IC50 [3]	Ratio CC50/IC50 [4]	CC50 at 24 h [5]	IC50 [6]	IC50 [7]	IC50 [8]	IC50 [9]	Ratio CC50/IC50 [10]	Ratio CC50/IC50 [11]
O=C1C=C(n2cc(-c3ccc([N+](=O)[O-])cc3)nn2)C(=O)c2ccccc21	2.2	2	<0.5	<0.5	50 µM	> 100 µM	> 100 µM	> 100 µM	> 100 µM		
O=C1C=C(n2cc(CO)nn2)C(=O)c2ccccc21	2.2	2	0.4	0.24	9.51 µM	21.3 µM	23.9 µM	5.8 µM	39.1 µM	0.45	1.64
CC1(C)OC2=C(C(=O)C(=O)c3ccccc32)C1n1cc(-c2ccc(F)cc2)nn1 (stereo not drawn)	23	15.5	0.75	0.81	3.52 µM	4.39 µM	4.7 µM	4.9 µM	4.32 µM	0.8	0.72
CC1(C)OC2=C(C(=O)C(=O)c3ccccc32)C1n1cc(-c2ccc([N+](=O)[O-])cc2)nn1 (stereo not drawn)	23	15.5	0.98	1.03	3.35 µM	2.95 µM	3.41 µM	3.28 µM	3.25 µM	1.35	1.02
COc1ccc(-c2cn(C3C4=C(OC3(C)C)c3ccccc3C(=O)C4=O)nn2)cc1 (stereo not drawn)	23	15.5	1.13	0.78	4.36 µM	2.49 µM	3.87 µM	5.39 µM	5.57 µM	1.75	0.81
Cc1ccc(-c2cn(C3C4=C(OC3(C)C)c3ccccc3C(=O)C4=O)nn2)cc1 (stereo not drawn)	23	15.5	0.87	0.98	3.31 µM	3.49 µM	3.8 µM	3.1 µM	3.38 µM	0.95	1.07
O=C1C=C(n2cc(CN3C(=O)c4ccccc4C3=O)nn2)C(=O)c2ccccc21	2.2	2	0.11	0.13	5.39 µM	40.2 µM	50.6 µM	8.47 µM	42.1 µM	0.13	0.64
CC1(C)CC(n2cc(C3CCCCC3)nn2)C2=C(O1)C(=O)c1ccccc1C2=O (stereo not drawn)			0.93	3.8	8.59 µM	1.9 µM	9.23 µM	2.24 µM	2.26 µM	4.52	3.83
CCCCCc1cn(C2CC(C)(C)OC3=C2C(=O)c2ccccc2C3=O)nn1 (stereo not drawn)			1.15	3.38	6.89 µM	1.95 µM	6 µM	2.2 µM	2.04 µM	3.53	3.13
CCCc1cn(C2CC(C)(C)OC3=C2C(=O)c2ccccc2C3=O)nn1 (stereo not drawn)			3.38	2.5	14.8 µM	8.04 µM	4.37 µM	3.43 µM	5.9 µM	1.83	4.31
CCC(C)(O)c1cn(C2CC(C)(C)OC3=C2C(=O)c2ccccc2C3=O)nn1 (stereo not drawn)			0.27	0.54	9.63 µM	21.6 µM	35.2 µM	3.3 µM	17.7 µM	0.45	2.92
CC1(C)OC2=C(C(=O)c3ccccc3C2=O)C1n1cc(-c2ccccc2)nn1 (stereo not drawn)			3.74	8.01	8.01 µM	1.2 µM	2.14 µM	1.01 µM	1 µM	6.67	7.93
CCCCCCc1cn(C2C3=C(OC2(C)C)C(=O)c2ccccc2C3=O)nn1 (stereo not drawn)			0.25	2.47	2.77 µM	4.23 µM	11 µM	1.12 µM	1.12 µM	0.65	2.47
CCCCCc1cn(C2C3=C(OC2(C)C)C(=O)c2ccccc2C3=O)nn1 (stereo not drawn)			7.29	15.02	16 µM	1.14 µM	2.19 µM	1.14 µM	1.05 µM	14	14
CCC(C)(O)c1cn(C2C3=C(OC2(C)C)C(=O)c2ccccc2C3=O)nn1 (stereo not drawn)			0.99	12.36	17.9 µM	27 µM	18 µM	25.4 µM	1.45 µM	0.66	0.7
CC(C)(O)c1cn(C2C3=C(OC2(C)C)C(=O)c2ccccc2C3=O)nn1 (stereo not drawn)			1.39	12.78	19.8 µM	7.31 µM	14.2 µM	1.32 µM	1.55 µM	2.71	15.01
CC1(C)OC2=C(C(=O)c3ccccc3C2=O)C1n1cc(C2CCCCC2)nn1 (stereo not drawn)			5.35	10.23	18.7 µM	1.39 µM	3.5 µM	1.78 µM	1.83 µM	13.47	10.51
CC(C)=CC1=C(O)C(=O)c2ccccc2C1=O			<0.15	<0.15	14.6 µM	> 100 µM	> 100 µM	> 100 µM	> 100 µM		
CC1(C)OC2=C(C(=O)C(=O)c3ccccc32)C1n1cc(-c2ccccc2)nn1 (stereo not drawn)	23	15.5	3.08	3.42	3.42 µM	1.03 µM	1.11 µM	1.04 µM	1 µM	3.32	3.29
CC1(C)CC2=C(O1)C(=O)c1ccccc1C2=O			0.28	0.5	0.77 µM	1.54 µM	2.72 µM	1.28 µM	1.54 µM	0.5	0.6
CC1(C)CCC2=C(O1)C(=O)c1ccccc1C2=O [ALPHA-LAPACHONE]			0.24	0.27	3.8 µM	15.2 µM	16.1 µM	5.85 µM	13.9 µM	0.25	0.65
CC(C)=CCC1=C(O)C(=O)c2ccccc2C1=O [LAPACHOL]			0.58	1.71	59.3 µM	63.3 µM	102 µM	99.9 µM	34.7 µM	0.94	0.59
CC1(C)CCC2=C(O1)c1ccccc1C(=O)C2=O [LAPACHONE]			0.27	1.14	0.79 µM	1.39 µM	2.9 µM	1.13 µM	0.67 µM	0.57	0.7
CC1(C)CC2=C(O1)c1ccccc1C(=O)C2=O [NOR-BETA-LAPACHONE]			0.62	1.36	1.55 µM	1.59 µM	2.48 µM	1.6 µM	1.14 µM	0.97	0.97
